This note sets out measurements from ChEMBL document CHEMBL2203235, “Optimization of a natural product-based class of γ-secretase modulators” (J Med Chem, 2012).

A short description of data set [1]: Modulation of gamma secretase in CHO-2B7 cells assessed as reduction in amyloid beta 40 level after 5 hrs by MSD ELISA. Conditions: Cricetulus griseus, CHO-2B7, 5 h. In kind it is cell-based.
The nature of data set [2]: Metabolic stability in human liver microsomes assessed as compound remaining at 1 uM at 60 mins by LC/MS/MS analysis in absence of NADPH. It is filed as ADME, Microsome. Conditions: liver microsomes, read-out: Stability. The method in brief:
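Human liver microsomes were run without NADPH as a qualitative read of susceptibility to enzymatic hydrolysis. The read-out was percent parent remaining at 60 min.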

Data set [3] in a line: Modulation of gamma secretase in CHO-2B7 cells assessed as reduction in amyloid beta 42 level after 5 hrs by MSD ELISA. Conditions: Cricetulus griseus, CHO-2B7, 5 h. In kind it is cell-based.
Data set [4] has as its system Liver microsomes. As to the kind of experiment: Metabolic stability in human liver microsomes at 1 uM after 60 mins by LC/MS/MS analysis. Conditions: 1 h.
Data set [5] relates to CHO-2B7. The data set can be described thus: Modulation of gamma secretase in CHO-2B7 cells assessed as reduction in amyloid beta 40 level at 20 uM after 5 hrs by MSD ELISA. It is filed as cell-based. Also noted: scale not given: the % may be the effect or the level left. Conditions: Cricetulus griseus.

Consider `CC(=O)O[C@@H]([C@H]1C[C@@H](C)[C@H]2[C@H](O1)[C@H](O)[C@@]1(C)[C@@H]3CC[C@H]4C(C)(C)[C@@H](OC(=O)N5CCOCC5)CC[C@@]45C[C@@]35CC[C@]21C)C(C)(C)O`, for which the IC50 turned out to be 14000 nM in data set [1] and 310 nM in data set [3]. Besides, the remaining at 1 h, 1 µM in data set [2] was 2%.

Consider `CCO[C@@H]([C@H]1C[C@@H](C)[C@H]2[C@H](O1)[C@H](O)[C@@]1(C)[C@@H]3CC[C@H]4C(C)(C)[C@@H](OC(N)=O)CC[C@@]45C[C@@]35CC[C@]21C)C(C)(C)O`, for which the Stability entry in data set [4] is recorded as “Stable”. The half-inhibitory concentration (IC50) in data set [1] turned out to be 3900 nM; in data set [3] it was 210 nM. In data set [2], the remaining at 1 h, 1 µM turned out to be 116%.

Regarding `CC(C)[C@@H](OC(N)=O)[C@H]1C[C@@H](C)[C@H]2[C@H](O1)[C@H](O)[C@@]1(C)[C@@H]3CC[C@H]4C(C)(C)[C@@H](O[C@H]5CNCCO5)CC[C@@]45C[C@@]35CC[C@]21C`, the figures for the IC50 in data set [1] and in data set [3] were 1700 nM and 650 nM, respectively. For the same compound, the remaining at 1 h, 1 µM in data set [2] worked out at 108%.

With `CC(C)[C@@H](OC(N)=O)[C@H]1C[C@@H](C)[C@H]2[C@H](O1)[C@H](O)[C@@]1(C)[C@@H]3CC[C@H]4C(C)(C)[C@@H](OC(N)=O)CC[C@@]45C[C@@]35CC[C@]21C`, the IC50 in data set [1] stood at 1200 nM; in data set [3], 700 nM. The remaining at 1 h, 1 µM in data set [2] was 103%.

Take `CNC(=O)O[C@H](C(C)C)[C@H]1C[C@@H](C)[C@H]2[C@H](O1)[C@H](O)[C@@]1(C)[C@@H]3CC[C@H]4C(C)(C)[C@@H](O)CC[C@@]45C[C@@]35CC[C@]21C`: the IC50 in data set [1] turned out to be 8500 nM; in data set [3], 890 nM. For the same compound, the remaining at 1 h, 1 µM in data set [2] turned out to be 96%.

`CCO[C@@H]([C@H]1C[C@@H](C)[C@H]2[C@H](O1)[C@H](O)[C@@]1(C)[C@@H]3CC[C@H]4C(C)(C)[C@@H](O)CC[C@@]45C[C@@]35CC[C@]21C)C(C)(C)O`: the IC50 is 5500 nM in data set [1] and 350 nM in data set [3]. For the same compound, the remaining at 1 h, 1 µM in data set [2] stood at 100%.

For the compound `CC(C)[C@@H](OC(=O)N1CCC1)[C@H]1C[C@@H](C)[C@H]2[C@H](O1)[C@H](O)[C@@]1(C)[C@@H]3CC[C@H]4C(C)(C)[C@@H](O[C@H]5CN(CC(=O)O)CCO5)CC[C@@]45C[C@@]35CC[C@]21C`, the Stability result in data set [4] was “Stable”. In addition, the Activity in data set [5] amounted to 41%. Moreover, in data set [3], the concentration for half-maximal inhibition (IC50) came out at 700 nM.

Take `CC(C)[C@@H](OC(=O)N1CCC1)[C@H]1C[C@@H](C)[C@H]2[C@H](O1)[C@H](O)[C@@]1(C)[C@@H]3CC[C@H]4C(C)(C)[C@@H](OC(=O)NC5CCOCC5)CC[C@@]45C[C@@]35CC[C@]21C`: in data set [4], the Stability entry is reported as “Stable”. In addition, the Activity in data set [5] was 27%. For the same compound, the IC50 in data set [3] was 3000 nM.

With `CC(C)O[C@@H]([C@H]1C[C@@H](C)[C@H]2[C@H](O1)[C@H](O)[C@@]1(C)[C@@H]3CC[C@H]4C(C)(C)[C@@H](O[C@H]5CN(C6COC6)CCO5)CC[C@@]45C[C@@]35CC[C@]21C)C(C)(C)O`, the IC50 in data set [1] was determined as 2800 nM; in data set [3], 440 nM. The remaining at 1 h, 1 µM in data set [2] worked out at 105%.

For `C[C@@H]1C[C@H](COC(N)=O)O[C@H]2[C@H]1[C@@]1(C)CC[C@@]34C[C@@]35CC[C@H](O[C@H]3CN(C(=O)CC6CC6)CCO3)C(C)(C)[C@@H]5CC[C@H]4[C@]1(C)[C@H]2O`, the half-inhibitory concentration (IC50) in data set [1] worked out at 35000 nM; in data set [3], 840 nM. The remaining at 1 h, 1 µM in data set [2] is 77%.

Consider `CC(=O)O[C@@H]([C@H]1C[C@@H](C)[C@H]2[C@H](O1)[C@H](O)[C@@]1(C)[C@@H]3CC[C@H]4C(C)(C)[C@@H](OC(=O)N5CCC5)CC[C@@]45C[C@@]35CC[C@]21C)C(C)(C)O`, for which the IC50 in data set [1] stood at 15000 nM; in data set [3] it was 510 nM. Further, the remaining at 1 h, 1 µM in data set [2] stood at 17%.

`CC(C)[C@@H](OC(=O)N(C)C)[C@H]1C[C@@H](C)[C@H]2[C@H](O1)[C@H](O)[C@@]1(C)[C@@H]3CC[C@H]4C(C)(C)[C@@H](O)CC[C@@]45C[C@@]35CC[C@]21C`: the IC50 worked out at 10000 nM in data set [1] and 1000 nM in data set [3]. Moreover, the remaining at 1 h, 1 µM in data set [2] came out at 81%.

Consider `CNC(=O)OC[C@H]1C[C@@H](C)[C@H]2[C@H](O1)[C@H](O)[C@@]1(C)[C@@H]3CC[C@H]4C(C)(C)[C@@H](O[C@H]5CN(C(=O)CC6CC6)CCO5)CC[C@@]45C[C@@]35CC[C@]21C`, for which the IC50 in data set [1] stood at 81000 nM; in data set [3] it was 350 nM. The remaining at 1 h, 1 µM in data set [2] worked out at 81%.

As for `CCO[C@@H]([C@H]1C[C@@H](C)[C@H]2[C@H](O1)[C@H](O)[C@@]1(C)[C@@H]3CC[C@H]4C(C)(C)[C@@H](OC(=O)N5CCOCC5)CC[C@@]45C[C@@]35CC[C@]21C)C(C)(C)O`, the IC50 was determined as 2000 nM in data set [1] and 220 nM in data set [3]. In addition, in data set [2], the remaining at 1 h, 1 µM was determined as 77%.

Take `CC(C)CO[C@@H]([C@H]1C[C@@H](C)[C@H]2[C@H](O1)[C@H](O)[C@@]1(C)[C@@H]3CC[C@H]4C(C)(C)[C@@H](O[C@H]5CN(C6COC6)CCO5)CC[C@@]45C[C@@]35CC[C@]21C)C(C)(C)O`: the IC50 in data set [1] worked out at 6000 nM; in data set [3] it was 3000 nM. The remaining at 1 h, 1 µM in data set [2] amounted to 78%.

For the compound `CCO[C@H](C(C)C)[C@H]1C[C@@H](C)[C@H]2[C@H](O1)[C@H](O)[C@@]1(C)[C@@H]3CC[C@H]4C(C)(C)[C@@H](O)CC[C@@]45C[C@@]35CC[C@]21C`, the remaining at 1 h, 1 µM in data set [2] worked out at 85%. The IC50 in data set [3] was found to be 4400 nM.

Regarding `CC(=O)O[C@H](C(C)C)[C@H]1C[C@@H](C)[C@H]2[C@H](O1)[C@H](O)[C@@]1(C)[C@@H]3CC[C@H]4C(C)(C)[C@@H](O)CC[C@@]45C[C@@]35CC[C@]21C`, the IC50 in data set [1] came to 7500 nM; in data set [3] it was 780 nM. Further, in data set [2], the remaining at 1 h, 1 µM turned out to be 0%.

As to `CO[C@@H]([C@H]1C[C@@H](C)[C@H]2[C@H](O1)[C@H](O)[C@@]1(C)[C@@H]3CC[C@H]4C(C)(C)[C@@H](O[C@H]5CN(C6COC6)CCO5)CC[C@@]45C[C@@]35CC[C@]21C)C(C)(C)O`, the values for the 50% inhibitory concentration (IC50) in data set [1] and in data set [3] were 9900 nM and 690 nM, respectively. In addition, in data set [2], the remaining at 1 h, 1 µM was found to be 93%.

Take `CC(=O)O[C@@H]([C@H]1C[C@@H](C)[C@H]2[C@H](O1)[C@H](O)[C@@]1(C)[C@@H]3CC[C@H]4C(C)(C)[C@@H](OC(N)=O)CC[C@@]45C[C@@]35CC[C@]21C)C(C)(C)O`: the Activity in data set [5] amounted to 37%. The half-maximal inhibitory concentration (IC50) in data set [3] was 200 nM.

In the case of `CC(C)[C@@H](OC(=O)N(C)C)[C@H]1C[C@@H](C)[C@H]2[C@H](O1)[C@H](O)[C@@]1(C)[C@@H]3CC[C@H]4C(C)(C)[C@@H](O[C@H]5CNCCO5)CC[C@@]45C[C@@]35CC[C@]21C`, the 50% inhibitory concentration (IC50) worked out at 5900 nM in data set [1] and 580 nM in data set [3]. Further, the remaining at 1 h, 1 µM in data set [2] was determined as 114%.

Consider `C=C(C)CO[C@@H]([C@H]1C[C@@H](C)[C@H]2[C@H](O1)[C@H](O)[C@@]1(C)[C@@H]3CC[C@H]4C(C)(C)[C@@H](O[C@H]5CN(C6COC6)CCO5)CC[C@@]45C[C@@]35CC[C@]21C)C(C)(C)O`, for which the half-inhibitory concentration (IC50) was found to be 11000 nM in data set [1] and 340 nM in data set [3]. In addition, the remaining at 1 h, 1 µM in data set [2] turned out to be 84%.

Consider `CC(C)[C@@H](OC(=O)N(C)C)[C@H]1C[C@@H](C)[C@H]2[C@H](O1)[C@H](O)[C@@]1(C)[C@@H]3CC[C@H]4C(C)(C)[C@@H](OC(=O)NC5CNC5)CC[C@@]45C[C@@]35CC[C@]21C`, for which the values for the half-maximal inhibitory concentration (IC50) in data set [1] and in data set [3] were 9500 nM and 300 nM, respectively. The remaining at 1 h, 1 µM in data set [2] was 113%.

`CNC(=O)O[C@H](C(C)C)[C@H]1C[C@@H](C)[C@H]2[C@H](O1)[C@H](O)[C@@]1(C)[C@@H]3CC[C@H]4C(C)(C)[C@@H](OC(=O)NC5CNC5)CC[C@@]45C[C@@]35CC[C@]21C`: the IC50 was 5000 nM in data set [1] and 120 nM in data set [3]. Besides, the remaining at 1 h, 1 µM in data set [2] was determined as 110%.

As for `CNC(=O)O[C@H](C(C)C)[C@H]1C[C@@H](C)[C@H]2[C@H](O1)[C@H](O)[C@@]1(C)[C@@H]3CC[C@H]4C(C)(C)[C@@H](O[C@H]5CNCCO5)CC[C@@]45C[C@@]35CC[C@]21C`, the figures for the IC50 in data set [1] and in data set [3] were 4300 nM and 480 nM, respectively. For the same compound, in data set [2], the remaining at 1 h, 1 µM is 95%.

Regarding `CC(C)[C@@H](OC(=O)N1CCC1)[C@H]1C[C@@H](C)[C@H]2[C@H](O1)[C@H](O)[C@@]1(C)[C@@H]3CC[C@H]4C(C)(C)[C@@H](OC(=O)N5CCOCC5)CC[C@@]45C[C@@]35CC[C@]21C`, the Stability result in data set [4] is recorded as “Stable”. For the same compound, the IC50 in data set [1] is 11000 nM; in data set [3] it was 360 nM. For the same compound, the remaining at 1 h, 1 µM in data set [2] turned out to be 104%.

For the compound `CCO[C@@H]([C@H]1C[C@@H](C)[C@H]2[C@H](O1)[C@H](O)[C@@]1(C)[C@@H]3CC[C@H]4C(C)(C)[C@@H](OC(=O)NC5CNC5)CC[C@@]45C[C@@]35CC[C@]21C)C(C)(C)O`, in data set [4], the Stability result was “Stable”. For the same compound, the results for the IC50 in data set [1] and in data set [3] were 1900 nM and 53 nM, respectively. Also, the remaining at 1 h, 1 µM in data set [2] was 92%.

On to `CC(C)[C@@H](OC(=O)N1CCC1)[C@H]1C[C@@H](C)[C@H]2[C@H](O1)[C@H](O)[C@@]1(C)[C@@H]3CC[C@H]4C(C)(C)[C@@H](OC(=O)N[C@H]5CCCNC5=O)CC[C@@]45C[C@@]35CC[C@]21C`, for which the Stability result in data set [4] is reported as “Stable”. Also, the 50% inhibitory concentration (IC50) amounted to 6400 nM in data set [1] and 280 nM in data set [3].
